Experimental data reported in ChEMBL document CHEMBL1208778, “Synthesis and anti-cancer activity of chalcone linked imidazolones” (2010).
Activity calls are given as the source filed them. The rule behind the calls is not given here.

Experiments:
Format in all cases: functional
HCT-15 = assay: Growth inhibition of human HCT15 cells
Method in brief: (§1)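 Five-dose testing was run within the NCI (Bethesda) in vitro Anticancer Screen Program on a panel of 53 human tumour cell lines from nine cancer types. Growth inhibition is reported as GI50.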

SN12C = assay: Growth inhibition of human SN12C cells
Method in brief: (§2)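 Compounds that passed a preliminary screen were tested at five doses in the NCI (Bethesda) in vitro Anticancer Screen Program against a 53-line human tumour panel spanning leukemia, lung, colon, CNS, melanoma, ovarian, renal, prostate and breast. Growth inhibition is reported as GI50.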

NCI-H23 = assay: Growth inhibition of human NCI-H23 cells; method in brief: as §1
HCT-116 = assay: Growth inhibition of human HCT116 cells; method in brief: as §1
SNB-19 = assay: Growth inhibition of human SNB19 cells; method in brief: as §2
RXF 393 = assay: Growth inhibition of human RXF393 cells; method in brief: as §1
HT-29 = assay: Growth inhibition of human HT-29 cells; method in brief: as §1
EKVX = assay: Growth inhibition of human EKVX cells; method in brief: as §1
KM12 = assay: Growth inhibition of human KM12 cells; method in brief: as §1
SNB-75 = assay: Growth inhibition of human SNB75 cells; method in brief: as §2
NCI-H460 = assay: Growth inhibition of human NCI-H460 cells; method in brief: as §1
HOP-62 = assay: Growth inhibition of human HOP62 cells; method in brief: as §1
M14 = assay: Growth inhibition of human M14 cells; method in brief: as §1
MCF7 [1] = assay: Cell cycle arrest in human MCF7 cells assessed as accumulation at G1 phase at 30 uM after 24 hrs by FACS analysis
Method in brief: (§3)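 MCF-7 cells were treated at 30 µM for 24 h alongside a DMSO control. Fractions in G0, G1, S and G2/M phases were measured by FACS, and values are means of three experiments.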

OVCAR-8 = assay: Growth inhibition of human OVCAR8 cells; method in brief: as §1
[2] = Growth inhibition of human RPMI8266 cells; method in brief: as §1
SF-268 = assay: Growth inhibition of human SF268 cells; method in brief: as §1
MCF7 [3] = assay: Cell cycle arrest in human MCF7 cells assessed as accumulation at G1 phase at 10 uM after 24 hrs by FACS analysis
Method in brief: (§4)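 MCF-7 breast carcinoma cells were exposed to 10 µM test compound for 24 h, with DMSO as the vehicle control. Cell-cycle distribution was read by FACS as the percentage of cells in G0, G1, S and G2/M.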

UO-31 = assay: Growth inhibition of human UO31 cells; method in brief: as §2
OVCAR-4 = assay: Growth inhibition of human OVCAR4 cells; method in brief: as §1
U-251 = assay: Growth inhibition of human U251 cells; method in brief: as §2
TK-10 = assay: Growth inhibition of human TK10 cells; method in brief: as §2
MCF7 [4] = assay: Cell cycle arrest in human MCF7 cells assessed as accumulation at S phase at 30 uM after 24 hrs by FACS analysis; method in brief: as §3
MDA-MB-231 = assay: Growth inhibition of human MDA-MB-231 cells; method in brief: as §1
MCF7 [5] = assay: Cell cycle arrest in human MCF7 cells assessed as accumulation at G0 phase at 30 uM after 24 hrs by FACS analysis; method in brief: as §3
BT-549 = assay: Growth inhibition of human BT549 cells; method in brief: as §1
COLO 205 = assay: Growth inhibition of human COLO205 cells; method in brief: as §1
UACC-62 = assay: Growth inhibition of human UACC62 cells; method in brief: as §2
MDA-MB-435 = assay: Growth inhibition of human MDA-MB-435 cells; method in brief: as §1
NCI-H226 = assay: Growth inhibition of human NCI-H226 cells; method in brief: as §1
HOP-92 = assay: Growth inhibition of human HOP92 cells; method in brief: as §1
ACHN = assay: Growth inhibition of human ACHN cells; method in brief: as §1
SK-OV-3 = assay: Growth inhibition of human SKOV3 cells; method in brief: as §2
SW-620 = assay: Growth inhibition of human SW620 cells; method in brief: as §2
SF-295 = assay: Growth inhibition of human SF295 cells; method in brief: as §1
T47D = assay: Growth inhibition of human T47D cells; method in brief: as §2
NCI-H522 = assay: Growth inhibition of human NCI-H522 cells; method in brief: as §1
MCF7 [6] = assay: Cell cycle arrest in human MCF7 cells assessed as accumulation at S phase at 10 uM after 24 hrs by FACS analysis; method in brief: as §4
OVCAR-5 = assay: Growth inhibition of human OVCAR5 cells; method in brief: as §1
K562 = assay: Growth inhibition of human K562 cells; method in brief: as §1
MCF7 [7] = assay: Cell cycle arrest in human MCF7 cells assessed as accumulation at G2/M phase at 30 uM after 24 hrs by FACS analysis; method in brief: as §3
SK-MEL-28 = assay: Growth inhibition of human SK-MEL-28 cells; method in brief: as §1
SK-MEL-2 = assay: Growth inhibition of human SK-MEL-2 cells; method in brief: as §1
SF-539 = assay: Growth inhibition of human SF539 cells; method in brief: as §1
A498 = assay: Growth inhibition of human A498 cells; method in brief: as §1
NCI-H322M = assay: Growth inhibition of human NCI-H322M cells; method in brief: as §1
NCI/ADR-RES = assay: Growth inhibition of human NCI/ADR-RES cells; method in brief: as §1
MCF7 [8] = assay: Cell cycle arrest in human MCF7 cells assessed as accumulation at G0 phase at 10 uM after 24 hrs by FACS analysis; method in brief: as §4
SK-MEL-5 = assay: Growth inhibition of human SK-MEL-5 cells; method in brief: as §1
HCC 2998 = assay: Growth inhibition of human HCC2998 cells; method in brief: as §1
PC-3 = assay: Growth inhibition of human PC3 cells; method in brief: as §1
LOX IMVI = assay: Growth inhibition of human LOXIMVI cells; method in brief: as §1
786-0 = assay: Growth inhibition of human 786-0 cells; method in brief: as §1
[9] = Growth inhibition of human Hs 578T cells; method in brief: as §1
OVCAR-3 = assay: Growth inhibition of human OVCAR-3 cells; method in brief: as §1
MCF7 [10] = assay: Growth inhibition of human MCF7 cells; method in brief: as §1
MCF7 [11] = assay: Cell cycle arrest in human MCF7 cells assessed as accumulation at G2/M phase at 10 uM after 24 hrs by FACS analysis; method in brief: as §4
CAKI-1 = assay: Growth inhibition of human Caki1 cells; method in brief: as §1
UACC-257 = assay: Growth inhibition of human UACC257 cells; method in brief: as §2
Malme-3M = assay: Growth inhibition of human MALME-3M cells; method in brief: as §1
A549 = assay: Growth inhibition of human A549 cells; method in brief: as §1

`COc1cc(/C=C/C(=O)c2cccc(-n3cc(-c4ccc(Cl)cc4)[nH]c3=O)c2)cc(OC)c1OC` showed a GI50 (HCT-15) of 3.85 µM, a GI50 (SN12C) of 5.14 µM and a GI50 (NCI-H23) of 3.56 µM. For the same compound, the GI50 (HCT-116) was 1.39 µM, the GI50 (SNB-19) was 16.1 µM and the GI50 (RXF 393) was 3.22 µM. The GI50 (HT-29) was 2 µM, the GI50 (EKVX) was “inactive” and the GI50 (KM12) was 5.45 µM. The GI50 (SNB-75) was “inactive”, the GI50 (NCI-H460) was 3.74 µM and the GI50 (HOP-62) was “inactive”. The GI50 (M14) was 4.36 µM, the Activity (MCF7 [1]) was 44% and the GI50 (OVCAR-8) was 3.85 µM. The GI50 [2] was 3.92 µM, the GI50 (SF-268) was 5.07 µM and the Activity (MCF7 [3]) was 67.68%. The GI50 (UO-31) was 7.03 µM, the GI50 (OVCAR-4) was 11.4 µM and the GI50 (U-251) was 2.12 µM. It also gave a GI50 (TK-10) of 6.46 µM, an Activity (MCF7 [4]) of 17% and a GI50 (MDA-MB-231) of 13.8 µM. It also gave an Activity (MCF7 [5]) of 12%, a GI50 (BT-549) of 12.3 µM and a GI50 (COLO 205) of 7.38 µM. The GI50 (UACC-62) was 8.88 µM, the GI50 (MDA-MB-435) was 3.63 µM and the GI50 (NCI-H226) was “inactive”. For the same compound, the GI50 (HOP-92) was “inactive”, the GI50 (ACHN) was 7.17 µM and the GI50 (SK-OV-3) was 31.4 µM. For the same compound, the GI50 (SW-620) was 1.75 µM, the GI50 (SF-295) was 24.3 µM and the GI50 (T47D) was 6.65 µM. For the same compound, the GI50 (NCI-H522) was 4.1 µM, the Activity (MCF7 [6]) was 13.91% and the GI50 (OVCAR-5) was 3.11 µM. It also gave a GI50 (K562) of 3.69 µM, an Activity (MCF7 [7]) of 27% and a GI50 (SK-MEL-28) of 10.9 µM. It also gave a GI50 (SK-MEL-2) of 3.44 µM, a GI50 (SF-539) of 3.49 µM and a GI50 (A498) of 30.2 µM. It also gave a GI50 (NCI-H322M) of 12.9 µM, a GI50 (NCI/ADR-RES) of 2.36 µM and an Activity (MCF7 [8]) of 4.49%. For the same compound, the GI50 (SK-MEL-5) was 8.7 µM, the GI50 (HCC 2998) was 2.46 µM and the GI50 (PC-3) was “inactive”. It also gave a GI50 (LOX IMVI) of 1.72 µM, a GI50 (786-0) of 2.14 µM and a GI50 [9] of 5.96 µM. For the same compound, the GI50 (OVCAR-3) was 2.4 µM, the GI50 (MCF7 [10]) was 1.74 µM and the Activity (MCF7 [11]) was 13.92%. The GI50 (CAKI-1) was “inactive”, the GI50 (UACC-257) was 17.4 µM and the GI50 (Malme-3M) was 18.1 µM. The GI50 (A549) was “inactive”.

`COc1ccc(-c2cn(-c3cccc(C(=O)/C=C/c4ccc(O)c(OC)c4)c3)c(=O)[nH]2)cc1` gave a GI50 (HCT-15) of 3.15 µM, a GI50 (SN12C) of 4.11 µM and a GI50 (NCI-H23) of 2.85 µM. The GI50 (HCT-116) was 1.93 µM, the GI50 (SNB-19) was 5.84 µM and the GI50 (RXF 393) was 5.85 µM. It also gave a GI50 (HT-29) of 3.84 µM, a GI50 (EKVX) of 13.4 µM and a GI50 (KM12) of 1.77 µM. The GI50 (SNB-75) was 4.73 µM, the GI50 (NCI-H460) was 3.23 µM and the GI50 (HOP-62) was 5.15 µM. It also gave a GI50 (M14) of 5.14 µM, an Activity (MCF7 [1]) of 54.5% and a GI50 (OVCAR-8) of 4.97 µM. It also gave a GI50 [2] of 1.35 µM, a GI50 (SF-268) of 3.4 µM and an Activity (MCF7 [3]) of 57.66%. The GI50 (UO-31) was 5.19 µM, the GI50 (OVCAR-4) was 6.08 µM and the GI50 (U-251) was 3.45 µM. For the same compound, the GI50 (TK-10) was 6.08 µM, the Activity (MCF7 [4]) was 16% and the GI50 (MDA-MB-231) was 5.25 µM. The Activity (MCF7 [5]) was 20.5%, the GI50 (BT-549) was 4.57 µM and the GI50 (COLO 205) was 6.61 µM. For the same compound, the GI50 (UACC-62) was 3.96 µM, the GI50 (MDA-MB-435) was 3.35 µM and the GI50 (NCI-H226) was 4.1 µM. The GI50 (HOP-92) was 2.96 µM, the GI50 (ACHN) was 3.4 µM and the GI50 (SK-OV-3) was 4.77 µM. It also gave a GI50 (SW-620) of 2.5 µM, a GI50 (SF-295) of 13.9 µM and a GI50 (T47D) of 3.6 µM. The GI50 (NCI-H522) was 3.48 µM, the Activity (MCF7 [6]) was 14% and the GI50 (OVCAR-5) was 3.38 µM. It also gave a GI50 (K562) of 2.35 µM, an Activity (MCF7 [7]) of 9% and a GI50 (SK-MEL-28) of 2.03 µM. For the same compound, the GI50 (SK-MEL-2) was 5.54 µM, the GI50 (SF-539) was 2.25 µM and the GI50 (A498) was 3.72 µM. For the same compound, the GI50 (NCI-H322M) was 8.2 µM, the GI50 (NCI/ADR-RES) was 2.56 µM and the Activity (MCF7 [8]) was 2.16%. For the same compound, the GI50 (SK-MEL-5) was 2.63 µM, the GI50 (HCC 2998) was 2.32 µM and the GI50 (PC-3) was 3.05 µM. The GI50 (LOX IMVI) was 2.44 µM, the GI50 (786-0) was 4.53 µM and the GI50 [9] was 4.25 µM. For the same compound, the GI50 (OVCAR-3) was 2.7 µM, the GI50 (MCF7 [10]) was 3.18 µM and the Activity (MCF7 [11]) was 26.18%. For the same compound, the GI50 (CAKI-1) was 4.99 µM, the GI50 (UACC-257) was 13.3 µM and the GI50 (Malme-3M) was 4.42 µM. For the same compound, the GI50 (A549) was 4.14 µM.
